Reference: ChEMBL document CHEMBL3272033, “Physicochemical and pharmacological studies of some 8-substituted decahydroisoquinolines” (J Med Chem, 1976)

Experiments:
[1] = Dissociation constant, pKa of the compound in 0.01 M potassium hydrogen phthalate; type: physicochemical
Procedure, shortened: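 pKa by potentiometric titration with 0.01 M potassium hydrogen phthalate in a thermostated vessel, stirred, under nitrogen bubbling, using glass and calomel electrodes. pKa is the mean pH at half-neutralization from four titrations. Endpoints were taken from parallel tangents on either side of the inflection.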

Homo sapiens [2] = species on record: Homo sapiens; assay: Drug absorption in buccal cavity in human at pH 9.3 after 5 mins by UV spectrometry; type: ADME, organism-based; details: in vivo, other, pH 9.3, 5 min
Procedure, shortened: (§1)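 3 mg compound in 25 ml buffer (0.1 M phosphate pH 5.50 or 7.50; tetraborate pH 9.30) swished in the mouth for 5 min, expelled, and combined with a 10 ml water rinse. Made up to 50 ml; aliquot basified to pH 10 and ether-extracted, then back-extracted into 0.1 N HCl. UV absorbance read at λmax against Beer's law plots; the unrecovered fraction is taken as % absorbed. One to three subjects.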

Homo sapiens [3] = species on record: Homo sapiens; assay: Drug absorption in buccal cavity in human at pH 5.50 after 5 mins by UV spectrometry; type: ADME, organism-based; details: in vivo, other, pH 5.5, 5 min; procedure, shortened: as §1
Homo sapiens [4] = species on record: Homo sapiens; assay: Drug absorption in buccal cavity in human at pH 7.50 after 5 mins by UV spectrometry; type: ADME, organism-based; details: in vivo, other, pH 7.5, 5 min; procedure, shortened: as §1
Heart [5] = assay: Antiarrhythmic activity in Hartley guinea pig atria assessed as change in maximum driving rate at 65.0 uM/l after 5 mins; type: functional, Cavia porcellus
Procedure, shortened: (§2)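 Spontaneously beating isolated atria held under initial tension; bath fluid changed every 10 min; stabilised about 1 h. Maximum driving rate found with 1-ms square pulses at 50% above threshold voltage, 10 s every 30 s; the frequency just before failure of following is the MDR. Control is the mean of two determinations. Spontaneous rate recorded by tachograph. Values are % change from control at peak response, generally 5–30 min.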

Mus musculus [6] = assay: Antiarrhythmic activity in ip dosed Swiss-Webster albino mouse assessed as prevention of chloroform-induced ventricular fibrillation; type: functional, Heart
Mus musculus [7] = assay: Toxicity in ip dosed Swiss-Webster albino mouse; type: organism-based; details: in vivo
[8] = Therapeutic index, ratio of LD50 for toxicity to ED50 for antiarrhythmic activity in ip dosed Swiss-Webster albino mouse; type: organism-based, Heart; details: in vivo, read-out: Ratio LD50/ED50
Heart [9] = assay: Antiarrhythmic activity in Hartley guinea pig atria assessed as change in spontaneous rate at 65.0 uM/l after 5 mins; type: functional, Cavia porcellus; procedure, shortened: as §2
Homo sapiens [10] = assay: Toxicity in human assessed as numbness at 5 x 10' -5 M administered topically to buccal cavity measured up to 15 to 20 mins; type: organism-based; details: in vivo, topical_or_ocular, 50 µM
Heart [11] = assay: Antiarrhythmic activity in Hartley guinea pig atria assessed as change in maximum driving rate at 55.0 uM/l after 5 mins; type: functional, Cavia porcellus; procedure, shortened: as §2
Heart [12] = assay: Antiarrhythmic activity in Hartley guinea pig atria assessed as change in spontaneous rate at 55.0 uM/l after 5 mins; type: functional, Cavia porcellus; procedure, shortened: as §2
Heart [13] = assay: Antiarrhythmic activity in Hartley guinea pig atria assessed as change in maximum driving rate at 73.4 uM/l after 5 mins; type: functional, Cavia porcellus; procedure, shortened: as §2
Heart [14] = assay: Antiarrhythmic activity in Hartley guinea pig atria assessed as change in spontaneous rate at 73.4 uM/l after 5 mins; type: functional, Cavia porcellus; procedure, shortened: as §2
Heart [15] = assay: Antiarrhythmic activity in Hartley guinea pig atria assessed as change in maximum driving rate at 58.6 uM/l after 5 mins; type: functional, Cavia porcellus; procedure, shortened: as §2
Heart [16] = assay: Antiarrhythmic activity in Hartley guinea pig atria assessed as change in spontaneous rate at 58.6 uM/l after 5 mins; type: functional, Cavia porcellus; procedure, shortened: as §2
Heart [17] = assay: Antiarrhythmic activity in Hartley guinea pig atria assessed as change in maximum driving rate at 66.1 uM/l after 5 mins; type: functional, Cavia porcellus; procedure, shortened: as §2
Heart [18] = assay: Antiarrhythmic activity in Hartley guinea pig atria assessed as change in spontaneous rate at 66.1 uM/l after 5 mins; type: functional, Cavia porcellus; procedure, shortened: as §2
Heart [19] = assay: Antiarrhythmic activity in Hartley guinea pig atria assessed as change in maximum driving rate at 60.2 uM/l after 5 mins; type: functional, Cavia porcellus; procedure, shortened: as §2
Heart [20] = assay: Antiarrhythmic activity in Hartley guinea pig atria assessed as change in spontaneous rate at 60.2 uM/l after 5 mins; type: functional, Cavia porcellus; procedure, shortened: as §2
Heart [21] = assay: Antiarrhythmic activity in Hartley guinea pig atria assessed as change in maximum driving rate at 55.2 uM/l after 5 mins; type: functional, Cavia porcellus; procedure, shortened: as §2
Heart [22] = assay: Antiarrhythmic activity in Hartley guinea pig atria assessed as change in spontaneous rate at 55.2 uM/l after 5 mins; type: functional, Cavia porcellus; procedure, shortened: as §2
Heart [23] = assay: Antiarrhythmic activity in Hartley guinea pig atria assessed as change in maximum driving rate at 65.2 uM/l after 5 mins; type: functional, Cavia porcellus; procedure, shortened: as §2
Heart [24] = assay: Antiarrhythmic activity in Hartley guinea pig atria assessed as change in spontaneous rate at 65.2 uM/l after 5 mins; type: functional, Cavia porcellus; procedure, shortened: as §2

Structure (SMILES) | pKa [1] | Drug absorption (Homo sapiens [2]) [%] | Drug absorption (Homo sapiens [3]) [%] | Drug absorption (Homo sapiens [4]) [%] | ED50 (Mus musculus [6]) [µmol/kg] | LD50 (Mus musculus [7]) | selectivity ratio [8] | other results
CN1CC[C@H]2CCC[C@@H](OC(=O)c3ccc(Cl)cc3)[C@@H]2C1 (mixture of isomers) | 8.75 | 84.7 | 17.4 | 42.7 | 146 | 757 | 5.2 | Activity (Heart [5]): -55.8%; Activity (Heart [9]): -60.5%; Activity (Homo sapiens [10]): Toxic
COc1cc(C(=O)O[C@@H]2CCC[C@@H]3CCN(C)C[C@@H]32)cc(OC)c1OC (mixture of isomers) | 8.91 | 70.7 | 21.2 | 38.2 | 162 | 421 | 2.6 | Activity (Heart [11]): -32.3%; Activity (Heart [12]): -53.2%; Activity (Homo sapiens [10]): Toxic
CN1CC[C@H]2CCC[C@@H](NC(=O)c3ccccc3)[C@H]2C1 (mixture of isomers) | 9.18 | 40.6 | 9.3 | 16 | 242 | 1430 | 5.9 | Activity (Heart [13]): -15.1%; Activity (Heart [14]): -7.2%
CN1CC[C@H]2CCC[C@@H](NS(=O)(=O)c3ccccc3)[C@@H]2C1 (mixture of isomers) | 8.87 | 37.1 | 11.9 | 20.4 | 347 | 1113 | 3.3 | 
CN1CC[C@H]2CCC[C@@H](NC(=O)c3ccc(Cl)c(Cl)c3)[C@H]2C1 (mixture of isomers) | 9.05 | 60.6 | 20.1 | 25.1 | 73 | 712 | 9.7 | Activity (Heart [15]): -34.1%; Activity (Heart [16]): -21.7%
CN1CC[C@H]2CCC[C@@H](NC(=O)c3ccccc3)[C@@H]2C1 (mixture of isomers) | 8.99 | 42.9 | 11.1 | 15.9 | 246 | 1450 | 5.9 | Activity (Heart [13]): -17.6%; Activity (Heart [14]): -19.3%
COc1ccc(C(=O)N[C@@H]2CCC[C@@H]3CCN(C)C[C@@H]32)cc1 (mixture of isomers) | 9.19 | 30.6 | 4.7 | 7 | 268 | 1560 | 5.8 | Activity (Heart [17]): -15.1%; Activity (Heart [18]): -44.2%
COc1ccc(C(=O)N[C@@H]2CCC[C@@H]3CCN(C)C[C@@H]32)cc1OC (mixture of isomers) |  | 17.6 | 7 | 10.4 | 199 | 1770 | 8.9 | Activity (Heart [19]): -9.71%; Activity (Heart [20]): -16.9%
COc1cc(C(=O)N[C@@H]2CCC[C@@H]3CCN(C)C[C@@H]32)cc(OC)c1OC (mixture of isomers) | 9.02 | 23.8 | 8.1 | 14.2 | 160 | 1170 | 7.3 | Activity (Heart [21]): -7%; Activity (Heart [22]): -9.8%
CN1CC[C@H]2CCC[C@@H](NC(=O)c3ccc(Cl)cc3)[C@@H]2C1 (mixture of isomers) | 8.83 | 54.4 | 8.2 | 12.4 | 200 | 952 | 4.8 | Activity (Heart [23]): -20%; Activity (Heart [24]): -57.4%
